ChEMBL document CHEMBL1155251, “Efficient synthesis of the first betulonic acid-acetylene hybrids and their hepatoprotective and anti-inflammatory activity” (2009)
Activity calls are given as the source filed them. The calls are words filed in the database; no cut-off is given here.

Legend:
Mus musculus [1] = assay: Antiinflammatory activity against carrageenan-induced paw edema in mouse assessed as decrease in index of hind paw edema at 20 mg/kg, po administered 1 hr prior to carrageenan challenge; type: functional, organism-based; set-up: dose 20 mg/kg
Outline: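 Outbred male mice (22–25 g), ad libitum food/water. Dosed orally at 20 mg/kg as aqueous-Tween suspension 1 h before carrageenan; controls got water–Tween. Killed by cervical dislocation 5 h after phlogogen; hind paws cut at ankle and weighed. Edema index = (treated − untreated paw weight)/untreated paw weight.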

Mus musculus [2] = assay: Hepatoprotective activity against CCL4-induced hepatitis in mouse assessed as aspartate amino transferase level at 100 mg/kg, po administered 1 hr prior to CCL4 challenge (reference value: 5.23+/- 0.76 ucat/L); type: functional
Outline: (§1)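 Outbred male mice (22–25 g). Acute hepatitis induced by single oral 25% CCl4 in sunflower oil. Compounds given orally as water–Tween-80 suspension 1 h before induction; controls got vehicle. At least ten animals per group. Next day, serum ALP, ALT and AST measured with standard kits; TBARS measured by an established procedure.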

Mus musculus [3] = assay: Hepatoprotective activity against CCL4-induced hepatitis in mouse assessed as alkaline phosphatase level at 100 mg/kg, po administered 1 hr prior to CCL4 challenge (reference value: 18.27+/- 1.42 ucat/L); type: functional; outline: as §1
Mus musculus [4] = assay: Hepatoprotective activity against CCL4-induced hepatitis in mouse assessed as […] level at 100 mg/kg, po administered 1 hr prior to CCL4 challenge (reference value: 5.04+/- 0.72 ucat/L); type: functional; outline: as §1
Mus musculus [5] = assay: Hepatoprotective activity against CCL4-induced hepatitis in mouse assessed as thiobarbiturate relative substance level at 100 mg/kg, po administered 1 hr prior to CCL4 challenge (reference value: 1.63+/- 0.24 ucat/L); type: functional; outline: as §1
Mus musculus [6] = assay: Hepatoprotective activity against CCL4-induced hepatitis in mouse assessed as alkaline phosphatase level at 20 mg/kg, po administered 1 hr prior to CCL4 challenge (reference value: 18.27+/- 1.42 ucat/L); type: functional; outline: as §1
Mus musculus [7] = assay: Hepatoprotective activity against CCL4-induced hepatitis in mouse assessed as […] level at 20 mg/kg, po administered 1 hr prior to CCL4 challenge (reference value: 5.04+/- 0.72 ucat/L); type: functional; outline: as §1
Mus musculus [8] = assay: Hepatoprotective activity against CCL4-induced hepatitis in mouse assessed as aspartate amino transferase level at 20 mg/kg, po administered 1 hr prior to CCL4 challenge (reference value: 5.23+/- 0.76 ucat/L); type: functional; outline: as §1
Mus musculus [9] = assay: Hepatoprotective activity against CCL4-induced hepatitis in mouse assessed as thiobarbiturate relative substance level at 20 mg/kg, po administered 1 hr prior to CCL4 challenge (reference value: 1.63+/- 0.24 ucat/L); type: functional; outline: as §1
Mus musculus [10] = assay: Hepatoprotective activity against CCL4-induced hepatitis in mouse assessed as aspartate amino transferase level at 50 mg/kg, po administered 1 hr prior to CCL4 challenge (reference value: 5.23+/- 0.76 ucat/L); type: functional; outline: as §1
Mus musculus [11] = assay: Hepatoprotective activity against CCL4-induced hepatitis in mouse assessed as thiobarbiturate relative substance level at 50 mg/kg, po administered 1 hr prior to CCL4 challenge (reference value: 1.63+/- 0.24 ucat/L); type: functional; outline: as §1
Mus musculus [12] = assay: Hepatoprotective activity against CCL4-induced hepatitis in mouse assessed as […] level at 50 mg/kg, po administered 1 hr prior to CCL4 challenge (reference value: 5.04+/- 0.72 ucat/L); type: functional; outline: as §1
Mus musculus [13] = assay: Hepatoprotective activity against CCL4-induced hepatitis in mouse assessed as alkaline phosphatase level at 50 mg/kg, po administered 1 hr prior to CCL4 challenge (reference value: 18.27+/- 1.42 ucat/L); type: functional; outline: as §1

Row | SMILES | Activity (Mus musculus [1]) | Activity (Mus musculus [10]) [ucat/L] | Activity (Mus musculus [11]) [µmol/L] | Activity (Mus musculus [12]) [ucat/L] | Activity (Mus musculus [13]) [ucat/L] | other results
1 | COc1ccc2c(c1)c(CC(=O)O)c(C)n2C(=O)c1ccc(Cl)cc1 | Active | – | – | – | – | –
2 | O=C1c2c(O)cc(O)cc2O[C@H](c2ccc(O)c(O)c2)[C@H]1O [(+)-TAXIFOLIN] | – | – | – | – | – | Activity (Mus musculus [2]): 3.88 ucat/L; Activity (Mus musculus [3]): 11.31 ucat/L; Activity (Mus musculus [4]): 3.63 ucat/L; Activity (Mus musculus [5]): 1.42 µmol/L
3 | C=C(C)[C@@H]1CC[C@]2(C(=O)Nc3ccc(I)cc3)CC[C@]3(C)[C@H](CC[C@@H]4[C@@]5(C)CCC(=O)C(C)(C)[C@@H]5CC[C@]43C)[C@@H]12 | inactive | – | – | – | – | Activity (Mus musculus [6]): 10.27 ucat/L; Activity (Mus musculus [7]): 2.75 ucat/L; Activity (Mus musculus [8]): 3.09 ucat/L; Activity (Mus musculus [9]): 2.03 µmol/L
4 | C=C(C)[C@@H]1CC[C@]2(C(=O)Nc3ccc(C#CCN4CCCCC4)cc3)CC[C@]3(C)[C@H](CC[C@@H]4[C@@]5(C)CCC(=O)C(C)(C)[C@@H]5CC[C@]43C)[C@@H]12 | Active | 3.25 | 1.06 | 3.08 | 12.8 | –
5 | C=C(C)[C@@H]1CC[C@]2(C(=O)Nc3ccc(C#CCN4CCOCC4)cc3)CC[C@]3(C)[C@H](CC[C@@H]4[C@@]5(C)CCC(=O)C(C)(C)[C@@H]5CC[C@]43C)[C@@H]12 | Active | 5.25 | 3.21 | 3.48 | 14.28 | –
